Active and inactive are the calls of the source. The rule behind the calls is not given here.
Assays:
[1] = molecular target: MAP kinase p38 (Homo sapiens) (UniProt O15264+Q15759+Q16539+P53778); experiment: Inhibition of p38 phosphorylation in human HeLa cells at 20 uM after 3 hrs by Western blotting analysis; assay type: cell-based
Summary of the method: (§1)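 HeLa cells exposed to 20 μM compound for 3 h. Lysed in Tris pH 7.4/NaCl/NP-40/deoxycholate/SDS buffer with protease and phosphatase inhibitors, protein by BCA. Then 20 μg protein on 8–10% SDS-PAGE, transferred to nitrocellulose and blocked with 5% milk. Primary antibodies overnight at 4 °C, detection by chemiluminescence. Phospho-ERK1/2, -JNK and -p38 quantified by densitometry (n = 3, ANOVA).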

HeLa = experiment: Cytotoxicity against human HeLa cells assessed as decrease in cell viability at 50 uM after 48 hrs by WST-8-based colorimetric assay; assay type: functional
Summary of the method: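 HeLa cells in 96-well plates given 50 μM compound for 48 h. Viability read with CCK-8: phenol red-free DMEM containing 10% WST-8 added, 1 h at 37 °C, then OD at 450 nm. Computed from the mean of three wells (n = 3, ANOVA).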

[2] = molecular target: c-Jun N-terminal kinase, JNK (Homo sapiens) (UniProt P45983+P53779+P45984); experiment: Inhibition of JNK phosphorylation in human HeLa cells at 20 uM after 3 hrs by Western blotting analysis; assay type: cell-based; summary of the method: as §1
[3] = molecular target: T1, Mitogen-activated protein kinase; ERK1/ERK2 (Homo sapiens) (UniProt P27361+P28482); experiment: Inhibition of ERK1/2 phosphorylation in human HeLa cells at 20 uM after 3 hrs by Western blotting analysis; assay type: cell-based; summary of the method: as §1
[4] = molecular target: T1, Mitogen-activated protein kinase; ERK1/ERK2 (Homo sapiens); experiment: Inhibition of ERK1/2 phosphorylation in human HeLa cells after 3 hrs by Western blotting analysis; assay type: cell-based
Summary of the method: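 HeLa cells exposed to compound at indicated concentrations (2.5 to 40 μM range) for 3 h, with PD98059 as positive control. Lysate protein (20 μg) was run on SDS-PAGE and Western blotted for phospho-ERK1/2. Blots were quantified by densitometry (n = 3, ANOVA).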

T1 sequence (P27361 whole entry, looked up): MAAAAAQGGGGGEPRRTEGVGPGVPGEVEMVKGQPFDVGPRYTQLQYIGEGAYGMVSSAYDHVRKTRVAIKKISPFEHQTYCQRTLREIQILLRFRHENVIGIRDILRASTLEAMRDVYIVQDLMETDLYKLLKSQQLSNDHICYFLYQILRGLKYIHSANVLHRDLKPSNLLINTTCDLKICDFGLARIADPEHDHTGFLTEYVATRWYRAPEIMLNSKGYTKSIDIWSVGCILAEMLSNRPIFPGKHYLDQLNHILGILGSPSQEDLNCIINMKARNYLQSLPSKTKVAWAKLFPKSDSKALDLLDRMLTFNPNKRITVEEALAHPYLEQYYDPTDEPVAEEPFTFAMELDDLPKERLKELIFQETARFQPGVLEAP
T1 sequence (P28482 whole entry, looked up): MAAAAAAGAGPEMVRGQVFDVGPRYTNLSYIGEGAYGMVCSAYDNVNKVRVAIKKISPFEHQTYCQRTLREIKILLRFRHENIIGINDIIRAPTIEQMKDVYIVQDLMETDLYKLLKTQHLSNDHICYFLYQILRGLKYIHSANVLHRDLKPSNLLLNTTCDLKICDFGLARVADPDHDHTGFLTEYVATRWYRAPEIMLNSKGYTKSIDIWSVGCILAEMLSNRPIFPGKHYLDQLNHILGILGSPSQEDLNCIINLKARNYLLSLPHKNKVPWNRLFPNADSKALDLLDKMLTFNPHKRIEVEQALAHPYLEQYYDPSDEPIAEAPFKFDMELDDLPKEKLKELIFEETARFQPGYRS

SMILES | inhibition [1] | Activity (HeLa) | inhibition [2] | inhibition [3] | inhibition [4]
C/C1=C\CCC2=CC(O)(C/C(C)=C/CC1)OC2=O (racemic) | inactive | inactive | inactive | Active | –
C=C(C)[C@H]1CCC(=C)[C@@H](O)CCC2=C[C@H]1OC2=O | inactive | – | inactive | Active | –
CC(=O)OC[C@]1(C)[C@@H]2/C=C(/C=O)CC/C=C(\C)CC[C@H]21 | inactive | – | inactive | Active | –
C=C(C)[C@H]1CC[C@]2(C)[C@@H]([N+](=O)[O-])CC[C@@]23C(=O)O[C@@H]1[C@@H]3O | inactive | – | inactive | Active | –
C=C(C)[C@H]1CC/C(C)=C/CCC2=C[C@H]1OC2=O | inactive | – | inactive | Active | –
C[C@@H]1CC(=O)C=C2CC[C@@H]3[C@@H](C3(C)C)[C@]21C | inactive | – | inactive | – | Dose-dependent effect
CC1(C)[C@@H]2CC[C@@]3(C)O[C@@H]3CC/C(C=O)=C\[C@@H]21 | inactive | – | inactive | Active | –
C/C1=C\CC/C(C=O)=C\[C@@H]2[C@@H](CC1)[C@]2(C)CO | – | Active | – | – | –
COc1cccc(-c2cc(=O)c3ccccc3o2)c1N | – | – | – | Active | –
C=C(C)[C@H]1C/C=C(\C)[C@@H](O)CCC2=C[C@H]1OC2=O | – | Active | – | – | –
CC(=O)O[C@H]1/C=C(\C=O)CC/C=C(\C)CC/C=C(\C)C1 | – | Active | – | – | –
COC(=O)[C@]1(C)[C@@H]2/C=C(/C=O)CC/C=C(\C)CC[C@H]21 | – | Active | – | – | –
C/C1=C\CC/C(C=O)=C\[C@H]2[C@@H](C[C@H]1O)C2(C)C | inactive | – | inactive | Active | –
C/C1=C\CCC2=C[C@H](C/C(C)=C/CC1)OC2=O | inactive | – | inactive | – | Dose-dependent effect
C/C1=C\CC/C(C=O)=C\[C@@H]2[C@@H](CC1)C2(C)C | inactive | – | inactive | Active | –

Source: ChEMBL document CHEMBL2331229, “Extracellular signal-regulated kinases (ERK) inhibitors from Aristolochia yunnanensis” (J Nat Prod, 2013)
